Calls of active or inactive are those of the source. The calls are words filed in the database; no cut-off is given here.
Columns and labels:
Mus musculus [1] = test: Antiinflammatory activity against trinitrobenzenesulfonic acid-induced colitis in human PXR expressing transgenic C57/BL6 mouse assessed as decrease in edema of colon at 10 mg/kg, ip qd administered 3 days before TNBS challenge measured after 7 days; format: functional, organism-based; parameters: dose 10 mg/kg; settings: C57Bl/6
Procedure, shortened: (§1)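 Male hPXR mice (human PXR on mouse PXR-null background). Fasted 16 h and lightly anaesthetised with ketamine/xylazine, then given TNBS 0.5 mg/mouse in 50% ethanol intrarectally in 150 μL. Drug was dissolved in DMSO, diluted in 1% methylcellulose and given i.p. once daily for 3 days before TNBS. Vehicle controls received methylcellulose. Mice were sacrificed 4 days after TNBS; n = 6–7 per group.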

Mus musculus [2] = test: Antiinflammatory activity against trinitrobenzenesulfonic acid-induced colitis in human PXR expressing transgenic C57/BL6 mouse assessed as decrease in thickness of colon at 10 mg/kg, ip qd administered 3 days before TNBS challenge measured after 7 days; format: functional, organism-based; parameters: dose 10 mg/kg; settings: C57Bl/6; procedure, shortened: as §1
Mus musculus [3] = test: Antiinflammatory activity against trinitrobenzenesulfonic acid-induced colitis in human PXR expressing transgenic C57/BL6 mouse assessed as decrease in weight loss at 10 mg/kg, ip qd administered 3 days before TNBS challenge measured after 7 days; format: functional, organism-based; parameters: dose 10 mg/kg; settings: C57Bl/6; procedure, shortened: as §1
Mus musculus [4] = test: Antiinflammatory activity against trinitrobenzenesulfonic acid-induced colitis in human PXR expressing transgenic C57/BL6 mouse assessed as decrease in occurrence of diarrhea at 10 mg/kg, ip administered on day 1 after TNBS challenge measured after 5 days; format: functional, organism-based; parameters: dose 10 mg/kg; settings: C57Bl/6
Procedure, shortened: (§2)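 Therapeutic protocol in male hPXR mice. Colitis was induced with intrarectal TNBS 0.5 mg/mouse in 50% ethanol after a 16 h fast and light ketamine/xylazine anaesthesia. Drug at 10 mg/kg was given once daily from day 1 after TNBS. Mice were sacrificed 5 days after TNBS; n = 4–6 per group.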

Mus musculus [5] = test: Antiinflammatory activity against trinitrobenzenesulfonic acid-induced colitis in human PXR expressing transgenic C57/BL6 mouse assessed as decrease in appearance of epithelial erosions in colon at 10 mg/kg, ip qd administered 3 days before TNBS challenge measured after 7 days by haematoxylin/eosin staining; format: functional, organism-based; parameters: dose 10 mg/kg; settings: C57Bl/6; procedure, shortened: as §1
Mus musculus [6] = test: Antiinflammatory activity against trinitrobenzenesulfonic acid-induced colitis in human PXR expressing transgenic C57/BL6 mouse assessed as increase in TGF-beta1 protein level in colon at 10 mg/kg, ip qd after 5 days; settings: C57Bl/6
Mus musculus [7] = test: Antiinflammatory activity against trinitrobenzenesulfonic acid-induced colitis in human PXR expressing transgenic C57/BL6 mouse assessed as decrease in thickening of colon wall at 10 mg/kg, ip administered on day 1 after TNBS challenge measured after 5 days by microscopically; format: functional, organism-based; parameters: dose 10 mg/kg; settings: C57Bl/6; procedure, shortened: as §2
Mus musculus [8] = test: Antiinflammatory activity against trinitrobenzenesulfonic acid-induced colitis in human PXR expressing transgenic C57/BL6 mouse assessed as decrease in thickness of colon at 10 mg/kg, ip administered on day 1 after TNBS challenge measured after 5 days; format: functional, organism-based; parameters: dose 10 mg/kg; settings: C57Bl/6; procedure, shortened: as §2
Mus musculus [9] = test: Antiinflammatory activity against trinitrobenzenesulfonic acid-induced colitis in human PXR expressing transgenic C57/BL6 mouse assessed as decrease in INF-gamma protein level in colon at 10 mg/kg, ip qd after 5 days; format: functional, organism-based; parameters: dose 10 mg/kg; settings: C57Bl/6
Mus musculus [10] = test: Antiinflammatory activity against trinitrobenzenesulfonic acid-induced colitis in human PXR expressing transgenic C57/BL6 mouse assessed as decrease in presence of indurations in colon at 10 mg/kg, ip qd administered 3 days before TNBS challenge measured after 7 days; format: functional, organism-based; parameters: dose 10 mg/kg; settings: C57Bl/6; procedure, shortened: as §1
Mus musculus [11] = test: Antiinflammatory activity against trinitrobenzenesulfonic acid-induced colitis in human PXR expressing transgenic C57/BL6 mouse assessed as decrease in vascular density in colon at 10 mg/kg, ip administered on day 1 after TNBS challenge measured after 5 days by microscopically; settings: C57Bl/6
Mus musculus [12] = test: Antiinflammatory activity against trinitrobenzenesulfonic acid-induced colitis in human PXR expressing transgenic C57/BL6 mouse assessed as decrease in microscopic colon damage at 10 mg/kg, ip qd administered 3 days before TNBS challenge measured after 7 days; format: functional, organism-based; parameters: dose 10 mg/kg; settings: C57Bl/6; procedure, shortened: as §1
Mus musculus [13] = test: Antiinflammatory activity against trinitrobenzenesulfonic acid-induced colitis in human PXR expressing transgenic C57/BL6 mouse assessed as decrease in evidence of mucosal hemorrhage in colon at 10 mg/kg, ip qd administered 3 days before TNBS challenge measured after 7 days; format: functional, organism-based; parameters: dose 10 mg/kg; settings: C57Bl/6; procedure, shortened: as §1
Mus musculus [14] = test: Antiinflammatory activity against trinitrobenzenesulfonic acid-induced colitis in human PXR expressing transgenic C57/BL6 mouse assessed as decrease in edema of colon at 10 mg/kg, ip administered on day 1 after TNBS challenge measured after 5 days; format: functional, organism-based; parameters: dose 10 mg/kg; settings: C57Bl/6; procedure, shortened: as §2
Mus musculus [15] = test: Antiinflammatory activity against trinitrobenzenesulfonic acid-induced colitis in human PXR expressing transgenic C57/BL6 mouse assessed as decrease in presence of indurations in colon at 10 mg/kg, ip administered on day 1 after TNBS challenge measured after 5 days; format: functional, organism-based; parameters: dose 10 mg/kg; settings: C57Bl/6; procedure, shortened: as §2
Mus musculus [16] = test: Antiinflammatory activity against trinitrobenzenesulfonic acid-induced colitis in human PXR expressing transgenic C57/BL6 mouse assessed as decrease in weight loss at 10 mg/kg, ip administered on day 1 after TNBS challenge measured after 5 days; format: functional, organism-based; parameters: dose 10 mg/kg; settings: C57Bl/6; procedure, shortened: as §2
Mus musculus [17] = test: Antiinflammatory activity against trinitrobenzenesulfonic acid-induced colitis in human PXR expressing transgenic C57/BL6 mouse assessed as decrease in IL-12p70 protein level in colon at 10 mg/kg, ip qd after 5 days; format: functional, organism-based; parameters: dose 10 mg/kg; settings: C57Bl/6
Mus musculus [18] = test: Antiinflammatory activity against trinitrobenzenesulfonic acid-induced colitis in human PXR expressing transgenic C57/BL6 mouse assessed as decrease in goblet cells in colon at 10 mg/kg, ip administered on day 1 after TNBS challenge measured after 5 days by microscopically; format: functional, organism-based; parameters: dose 10 mg/kg; settings: C57Bl/6; procedure, shortened: as §2
Mus musculus [19] = test: Antiinflammatory activity against trinitrobenzenesulfonic acid-induced colitis in human PXR expressing transgenic C57/BL6 mouse assessed as decrease in colonic myeloperoxidase activity at 10 mg/kg, ip qd after 5 days using trimethylbenzidine as substrate by spectrophotometry; format: functional, organism-based; parameters: dose 10 mg/kg; settings: C57Bl/6; procedure, shortened: as §1
[20] = target: T1, Nuclear receptor subfamily 1 group I member 2 (Homo sapiens, UniProt O75469); test: Transactivation of human PXR expressed in HepG2 cells after 18 hrs by luciferase reporter gene assay; format: cell-based
T1 sequence (O75469 whole entry): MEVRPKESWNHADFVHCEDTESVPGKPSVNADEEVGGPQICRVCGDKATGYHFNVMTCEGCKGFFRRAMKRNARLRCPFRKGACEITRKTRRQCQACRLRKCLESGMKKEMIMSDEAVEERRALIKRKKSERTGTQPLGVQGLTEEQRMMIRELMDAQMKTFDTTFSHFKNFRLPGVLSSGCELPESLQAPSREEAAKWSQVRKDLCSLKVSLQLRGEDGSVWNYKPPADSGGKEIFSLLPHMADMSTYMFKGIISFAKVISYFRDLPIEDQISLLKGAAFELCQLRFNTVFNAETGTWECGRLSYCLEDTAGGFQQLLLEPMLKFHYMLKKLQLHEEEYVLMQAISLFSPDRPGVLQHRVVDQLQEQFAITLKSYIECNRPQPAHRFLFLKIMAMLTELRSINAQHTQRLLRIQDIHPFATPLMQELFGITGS
Procedure, shortened: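 HepG2 cells were transiently transfected with pSG5-PXR, pSG5-RXR, pCMV-βgal and a CYP3A4-promoter luciferase reporter. 48 h after transfection, cells were stimulated for 18 h at 0.1, 1 and 10 μM. Luciferase was normalised to β-galactosidase; n = 4. Relative EC50 from n = 3.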

In the case of `C[C@H](CCCOS(=O)(=O)O)[C@H]1CC[C@H]2[C@@H]3CC[C@H]4C[C@H](OS(=O)(=O)O)[C@@H](OS(=O)(=O)O)C[C@]4(C)[C@H]3CC[C@]12C` [SOLOMONSTEROL A], the Activity (Mus musculus [1]) is reported as “Active”, the Activity (Mus musculus [2]) is reported as “Active” and the Activity (Mus musculus [3]) is reported as “Active”. For the same compound, the Activity (Mus musculus [4]) was “Active”, the Activity (Mus musculus [5]) was “Active” and the Activity (Mus musculus [6]) was “Active”. For the same compound, the Activity (Mus musculus [7]) was “Active”, the Activity (Mus musculus [8]) was “Active” and the Activity (Mus musculus [9]) was “Active”. The Activity (Mus musculus [10]) was “Active”, the Activity (Mus musculus [11]) was “Active” and the Activity (Mus musculus [12]) was “Active”. The Activity (Mus musculus [13]) was “Active”, the Activity (Mus musculus [14]) was “Active” and the Activity (Mus musculus [15]) was “Active”. The Activity (Mus musculus [16]) was “Active”, the Activity (Mus musculus [17]) was “Active” and the Activity (Mus musculus [18]) was “Active”. The Activity (Mus musculus [19]) was “Active” and the EC50 [20] was 5.2 µM.
